Activity calls are given as the source filed them. The calls are words filed in the database; no cut-off is given here.
Columns and labels:
Rattus norvegicus [1] = assay: Neuroprotective activity in Sprague-Dawley rat assessed as protection against acrylamide-induced decrease of glutathione level at 50 mg/kg, ip administered 10 mins before acrylamide challenge for 3 days per week […] by spectrofluorometrically (reference value: -27%); format: functional; set-up: scale not given: the % may be the effect or the level left; conditions: route intraperitoneal
Rattus norvegicus [2] = assay: Neuroprotective activity in Sprague-Dawley rat assessed as protection against acrylamide-induced increase of malondialdehyde level at 50 mg/kg, ip administered 10 mins before acrylamide challenge for 3 days per week […] by spectrofluorometrically (reference value: 31%); format: functional; conditions: route intraperitoneal
Rattus norvegicus [3] = assay: Neuroprotective activity in Sprague-Dawley rat assessed as protection against acrylamide-induced decrease in adrenaline level at 50 mg/kg, ip administered 10 mins before acrylamide challenge for 3 days per week […] by ELISA (reference value: -40%); format: functional; set-up: scale not given: the % may be the effect or the level left; conditions: route intraperitoneal
Rattus norvegicus [4] = assay: Neuroprotective activity in Sprague-Dawley rat assessed as protection against acrylamide-induced decrease of superoxide dismutase level at 50 mg/kg, ip administered 10 mins before acrylamide challenge for 3 days per week for 3 weeks by spectrofluorometrically (reference value: -32%); set-up: scale not given: the % may be the effect or the level left; conditions: route intraperitoneal
Rattus norvegicus [5] = assay: Neuroprotective activity in Sprague-Dawley rat assessed as protection against acrylamide-induced decrease of creatine kinase level at 50 mg/kg, ip administered 10 mins before acrylamide challenge for 3 days per week for 3 weeks by spectrofluorometrically (reference value: -73%); set-up: scale not given: the % may be the effect or the level left; conditions: route intraperitoneal
Rattus norvegicus [6] = assay: Neuroprotective activity in Sprague-Dawley rat assessed as protection against acrylamide-induced decrease in dopamine level at 50 mg/kg, ip administered 10 mins before acrylamide challenge for 3 days per week […] by spectrofluorometrically (reference value: -16%); format: functional; set-up: scale not given: the % may be the effect or the level left; conditions: route intraperitoneal
Rattus norvegicus [7] = assay: Neuroprotective activity in Sprague-Dawley rat assessed as protection against acrylamide-induced increase of LDH level at 50 mg/kg, ip administered 10 mins before acrylamide challenge for 3 days per week for 3 weeks by spectrofluorometrically (reference value: 67%); conditions: route intraperitoneal
Rattus norvegicus [8] = assay: Neuroprotective activity in Sprague-Dawley rat assessed as protection against acrylamide-induced decrease of glutathione peroxidase level at 50 mg/kg, ip administered 10 mins before acrylamide challenge for 3 days per week for 3 weeks by spectrofluorometrically (reference value: -43%); set-up: scale not given: the % may be the effect or the level left; conditions: route intraperitoneal
Rattus norvegicus [9] = assay: Neuroprotective activity in Sprague-Dawley rat assessed as protection against acrylamide-induced decrease in noradrenaline level at 50 mg/kg, ip administered 10 mins before acrylamide challenge for 3 days per week […] by ELISA (reference value: -21%); format: functional; set-up: scale not given: the % may be the effect or the level left; conditions: route intraperitoneal
Rattus norvegicus [10] = assay: Neuroprotective activity in Sprague-Dawley rat assessed as protection against acrylamide-induced neuronal damage at 50 mg/kg, ip administered 10 mins before acrylamide challenge for 3 days per week for 2 weeks by histopathology analysis; format: functional, organism-based; set-up: dose 50 mg/kg; conditions: in the assay text read “for 3 weeks” for “for 2 weeks”
In short: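 Rats (n = 10 per group) given agent at 50 mg/kg i.p. in 2% Tween 10 min before ACR at 50 mg/kg i.p., 3 days/week for 3 weeks. Brain tissue examined by light photomicrography for neuronal morphology (dark neurons, chromatin clumping, vacuoles), compared with control and ACR-only rats.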

| SMILES | Activity (Rattus norvegicus [1]) | Activity (Rattus norvegicus [2]) | Activity (Rattus norvegicus [3]) | Activity (Rattus norvegicus [4]) | Activity (Rattus norvegicus [5]) | Activity (Rattus norvegicus [6]) | Activity (Rattus norvegicus [7]) | Activity (Rattus norvegicus [8]) | Activity (Rattus norvegicus [9]) | Activity (Rattus norvegicus [10]) |
| --- | --- | --- | --- | --- | --- | --- | --- | --- | --- | --- |
| COc1ccc2c(c1)c(CCNC(C)=O)c1sc(-c3c(C(C)=O)nn(-c4ccccc4)c3N)nn12 | 27% | -19% | 60% | 65% | 6% | 10% | -45% | 5% | 14% | – |
| COc1ccc2c(c1)c(CCNC(C)=O)cn2CN1CCOCC1 | 27% | -21% | 65% | 77% | 30% | 19% | -55% | 11% | 28% | – |
| COc1ccc2c(c1)c(CCNC(C)=O)cn2-c1c[nH]nc1-c1ccccc1 | 9% | -17% | 60% | 41% | 6% | 3% | -40% | 3% | 11% | – |
| COc1ccc2c(c1)c(CCNC(C)=O)c1sc(C3=C(c4ccccc4)CC(=N)C(C#N)=C3N)nn12 | 27% | -20% | 63% | 71% | 18% | 11% | -47% | 8% | 28% | – |
| COc1ccc2[nH]cc(CCNC(C)=O)c2c1 [MELATONIN] | 82% | -22% | 67% | 135% | 59% | 33% | -65% | 38% | 32% | Active |
